Activity calls are given as the source filed them.
How the values were obtained:
[1] = biological target: T1, 5-hydroxytryptamine receptor 3A (Cavia porcellus) (UniProt O70212); assay: Agonist activity at 5HT3 receptor in voltage-stimulated guinea pig left atrium assessed as positive inotropic potency; type: functional, tissue-based; conditions: Cardiac atrium
T1 sequence (whole entry): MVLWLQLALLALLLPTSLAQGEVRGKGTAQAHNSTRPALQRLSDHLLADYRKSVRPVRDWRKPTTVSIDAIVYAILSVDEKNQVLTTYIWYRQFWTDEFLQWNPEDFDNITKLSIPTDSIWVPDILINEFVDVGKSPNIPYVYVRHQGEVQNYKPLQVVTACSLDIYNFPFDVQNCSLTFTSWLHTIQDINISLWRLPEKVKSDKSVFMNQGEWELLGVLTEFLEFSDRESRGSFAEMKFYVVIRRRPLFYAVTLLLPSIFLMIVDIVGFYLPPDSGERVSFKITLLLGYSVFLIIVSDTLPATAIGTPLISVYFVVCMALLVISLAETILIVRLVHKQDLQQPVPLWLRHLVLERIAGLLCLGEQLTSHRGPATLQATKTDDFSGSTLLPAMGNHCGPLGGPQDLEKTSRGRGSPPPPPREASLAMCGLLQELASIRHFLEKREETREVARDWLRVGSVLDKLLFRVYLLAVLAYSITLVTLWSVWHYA
How it was run: (§1)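 Isolated guinea pig atria in PSS (Tyrode) with ketanserin 1 µM, 95% O2-5% CO2, pH 7.4, 35 °C. Right atrium beating spontaneously (rate); left atrium paced 1 Hz, 0.6-0.8 ms pulses near 50% threshold (force). Isometric recording after 45-60 min stabilization.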

[2] = biological target: T1, 5-hydroxytryptamine receptor 3A (Cavia porcellus); assay: Intrinsic activity at 5HT3 receptor in voltage-stimulated guinea pig left atrium assessed as positive inotropic potency relative to serotonin; type: tissue-based; conditions: Cardiac atrium
How it was run: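 Electrically paced guinea pig left atrium (1 Hz) in PSS containing ketanserin 1 µM, pH 7.4, 35 °C. Contractile force recorded isometrically while cumulative concentrations of 0.1-100 µM were added (DMSO ≤0.3%). Intrinsic activity is expressed as the maximal response relative to that of 5-HT.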

[3] = biological target: T1, 5-hydroxytryptamine receptor 3A (Cavia porcellus); assay: Agonist activity at 5HT3 receptor in spontaneously beating guinea pig right atrium assessed as positive chronotropic potency; type: functional, tissue-based; conditions: Cardiac atrium; how it was run: as §1
[4] = biological target: T1, 5-hydroxytryptamine receptor 3A (Cavia porcellus); assay: Intrinsic activity at 5HT3 receptor in spontaneously beating guinea pig right atrium assessed as positive chronotropic potency relative to serotonin; conditions: Cardiac atrium
How it was run: (§2)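 Guinea pig left and right atria were hung in a 15 mL bath of PSS (pH 7.4, 95% O2-5% CO2, 35 °C) with ketanserin 1 µM. The right atrium beat spontaneously; the left was paced at 1 Hz. Cumulative doses (0.1-100 µM; DMSO ≤0.3%) were added after 45-60 min stabilization. Rate or isometric force was recorded. EC50 came from Probit analysis, n≥4. Intrinsic activity was taken relative to 5-HT.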

[5] = biological target: T1, 5-hydroxytryptamine receptor 3A (Cavia porcellus); conditions: Thoracic aorta
[6] = test system: Rattus norvegicus; assay: Antagonist activity at 5HT3 receptor in urethane-anesthetized Sprague-Dawley rat assessed as attenuation of 1-phenylbiguanide-induced bradycardia at 50 ug/kg, iv administered 5 mins before 1-phenylbiguanide challenge measured after 30 mins post-treatment by von Bezold-Jarisch reflex test; type: functional; design: scale not given: the % may be the effect or the level left
[7] = biological target: T2, 5-hydroxytryptamine receptor 3A (Rattus norvegicus, UniProt P35563); assay: Displacement of [3H]LY278584 from 5HT3 receptor in rat cortical homogenate
T2 sequence (P35563 whole entry): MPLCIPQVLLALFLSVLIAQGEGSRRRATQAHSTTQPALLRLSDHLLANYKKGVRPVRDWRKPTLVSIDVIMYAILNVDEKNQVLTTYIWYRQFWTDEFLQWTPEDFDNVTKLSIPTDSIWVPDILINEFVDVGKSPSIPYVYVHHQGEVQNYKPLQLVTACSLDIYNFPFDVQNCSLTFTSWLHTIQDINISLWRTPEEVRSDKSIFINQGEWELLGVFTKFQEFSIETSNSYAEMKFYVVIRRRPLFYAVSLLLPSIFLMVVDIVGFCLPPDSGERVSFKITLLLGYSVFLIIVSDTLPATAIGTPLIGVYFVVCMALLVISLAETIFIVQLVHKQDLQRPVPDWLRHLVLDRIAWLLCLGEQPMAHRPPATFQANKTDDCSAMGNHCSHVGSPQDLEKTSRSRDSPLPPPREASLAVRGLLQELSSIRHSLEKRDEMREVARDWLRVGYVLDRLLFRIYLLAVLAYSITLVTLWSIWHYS

[8] = biological target: T1, 5-hydroxytryptamine receptor 3A (Cavia porcellus); assay: Agonist activity at 5HT3 receptor in voltage-stimulated guinea pig left atrium assessed as positive inotropic potency at 100 uM; type: functional, tissue-based; conditions: Cardiac atrium; how it was run: as §2
[9] = biological target: T1, 5-hydroxytryptamine receptor 3A (Cavia porcellus); assay: Agonist activity at 5HT3 receptor in spontaneously beating guinea pig right atrium assessed as positive chronotropic potency at 100 uM; type: functional, tissue-based; conditions: Cardiac atrium; how it was run: as §2
[10] = biological target: T1, 5-hydroxytryptamine receptor 3A (Cavia porcellus); assay: Agonist activity at 5HT3 receptor in guinea pig thoracic aorta assessed as positive contractility potency at 100 uM; type: functional, tissue-based
How it was run: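 Guinea pig aortic helicoidal strips in PSS at 35 °C, aerated, under 1 g resting force, washed every 20 min for 1 h. Compounds added cumulatively 0.1-100 µM (DMSO vehicle); isometric contraction recorded.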

[11] = biological target: T3, 5-hydroxytryptamine receptor 3A (Cavia porcellus, UniProt O70212); assay: Antagonist activity at 5HT3 receptor in spontaneously beating guinea pig right atrium assessed as inhibition of serotonin-induced maximum response by noncompetitive binding assay; type: tissue-based, Cardiac atrium
T3 sequence (O70212 whole entry): T1 sequence (whole entry)
How it was run: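 Spontaneously beating guinea pig right atrium; 5-HT concentration-response curves (0.001-1.0 µM) before and after 30 min antagonist exposure at three concentrations. IC50 is inhibition of 50% of maximal 5-HT response, Probit analysis, n = 4-6.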

[12] = test system: Rattus norvegicus; assay: Antagonist activity at 5HT3 receptor in iv dosed urethane-anesthetized Sprague-Dawley rat assessed as inhibition of 1-phenylbiguanide-induced bradycardia administered 5 mins before 1-phenylbiguanide challenge measured after 5 to 30 mins post-treatment by von Bezold-Jarisch reflex test; type: functional
[13] = biological target: T3, 5-hydroxytryptamine receptor 3A; assay: Antagonist activity at 5HT3 receptor in spontaneously beating guinea pig right atrium assessed as inhibition of serotonin-induced maximum response by competitive binding assay; design: species or system Cardiac atrium; conditions: read-out: pA2 (converted)

SMILES | pD2 [1] | pD2 [3] | pD2 [8] | pD2 [9] | pD2 [10] | further results
Cc1[nH]c2ccc(O)cc2c1CCN | 5.51 | 5.06 | – | – | – | Intrinsic activity [2]: 1; Intrinsic activity [4]: 1
NCCc1c[nH]c2ccc(O)cc12 | 6.85 | 5.78 | – | – | – | pD2 [5]: 4.19
NC(=O)CN1CCN(c2nc3cc(F)ccc3n3cccc23)CC1 | – | – | inactive | inactive | inactive | Activity [6]: 35%; Ki [7]: 0.0073 µM; IC50 [11]: 11.2 µM; ID50 [12]: Dose-dependent effect; ED50 ([12]; read-out: ID50 (the source's name)): 0.075 mg/kg
CN1[C@@H]2CC[C@H]1C[C@@H](OC(=O)c1c[nH]c3ccccc13)C2 [TROPISETRON] | – | – | inactive | inactive | inactive | Kb [13]: 0.0302 µM
